Test results published in ChEMBL document CHEMBL1128702, “Structure-activity relationships of the antimalarial agent artemisinin. 2. Effect of heteroatom substitution at O-11: synthesis and bioassay of N-alkyl-11-aza-9-desmethylartemisinins” (J Med Chem, 1995).

Tests used:
[1] = tested on: Plasmodium falciparum; test: Relative potency was determined in vitro in paratized human whole blood against drug resistant strain of Plasmodium falciparum strain-Sierra Leone(D-6)
[2] = organism: Homo sapiens; test: Relative potency was determined in vitro in paratized human whole blood against […]strain of Plasmodium falciparum in WR(Walter Reed) army institute of research; format: functional
[3] = organism: Homo sapiens; test: Relative potency was determined in vitro in paratized human whole blood against […]strain of Plasmodium falciparum in University of mississippi using parasite lactate dehydrogenase assay; format: functional
Method in brief: (§1)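 P. falciparum W-2 and D-6 tested at University of Mississippi by Makler parasite lactate dehydrogenase assay: pLDH reduces APAD to APADH (human RBC LDH does so only slowly); APADH detected colorimetrically via nitroblue tetrazolium reduction to blue formazan. Relative potencies derived as for the Walter Reed assay.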

[4] = organism: Homo sapiens; test: Relative potency was determined in vitro in paratized human whole blood against chloroquine sensitive (D-6) strain of Plasmodium falciparum in University of mississippi using parasite lactate dehydrogenase assay; format: functional
Method in brief: as §1

[5] = tested on: Plasmodium falciparum; test: Relative potency was determined in vitro in paratized human whole blood against drug resistant strain of Plasmodium falciparum strain-Indochina(W-2)
[6] = Partition coefficient (logP); format: physicochemical; settings: octanol/water
Method in brief: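 log P measured by literature procedures using standard values, also calculated with CLOGP; UV detection at 330 nm for ketone standards and 216 nm for artemisinin derivatives; samples run in triplicate.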

SMILES: C[C@@H]1CC[C@H]2CC(=O)N(Cc3ccccc3)C3O[C@@]4(C)CC[C@@H]1[C@]32OO4 (stereo partly drawn)
- Relative potency [1]: 189%
- Relative potency [2]: 217%
- Relative potency [3]: 252%
- Relative potency [4]: 146%
- Relative potency [5]: 217%

SMILES: C[C@@H]1CC[C@H]2CC(=O)N(Cc3ccc(Cl)cc3)C3O[C@@]4(C)CC[C@@H]1[C@]32OO4 (stereo partly drawn)
- Relative potency [1]: 111%
- Relative potency [2]: 69%
- logP [6]: 3.96
- Relative potency [3]: 311%
- Relative potency [4]: 128%
- Relative potency [5]: 69%

SMILES: C[C@@H]1CC[C@H]2CC(=O)N(CCCCCC(=O)O)C3O[C@@]4(C)CC[C@@H]1[C@]32OO4 (stereo partly drawn)
- Relative potency [1]: 12%
- Relative potency [5]: 2%

SMILES: C[C@@H]1CC[C@H]2CC(=O)N(CCN(C)C)C3O[C@@]4(C)CC[C@@H]1[C@]32OO4 (stereo partly drawn)
- Relative potency [1]: 37%

SMILES: C[C@@H]1CC[C@H]2CC(=O)N(CCc3ccccc3)C3O[C@@]4(C)CC[C@@H]1[C@]32OO4 (stereo partly drawn)
- Relative potency [1]: 197%
- Relative potency [2]: 143%
- logP [6]: 3.5
- Relative potency [3]: 204%
- Relative potency [4]: 187%
- Relative potency [5]: 143%

SMILES: CC(C)CN1C(=O)C[C@@H]2CC[C@@H](C)[C@@H]3CC[C@@]4(C)OO[C@@]23C1O4 (stereo partly drawn)
- Relative potency [1]: 145%
- Relative potency [2]: 105%
- logP [6]: 3.01
- Relative potency [3]: 227%
- Relative potency [4]: 155%
- Relative potency [5]: 105%

SMILES: C[C@@H]1CC[C@H]2CC(=O)N(CC(=O)O)C3O[C@@]4(C)CC[C@@H]1[C@]32OO4 (stereo partly drawn)
- Relative potency [1]: 6%
- logP [6]: 1.69

SMILES: CC(C)CCN1C(=O)C[C@@H]2CC[C@@H](C)[C@@H]3CC[C@@]4(C)OO[C@@]23C1O4 (stereo partly drawn)
- Relative potency [1]: 149%
- logP [6]: 3.54
- Relative potency [5]: 92%

SMILES: CCCN1C(=O)C[C@@H]2CC[C@@H](C)[C@@H]3CC[C@@]4(C)OO[C@@]23C1O4 (stereo partly drawn)
- Relative potency [1]: 75%
- logP [6]: 2.61
- Relative potency [5]: 111%

SMILES: C[C@@H]1CC[C@H]2CC(=O)N(CCCc3ccccc3)C3O[C@@]4(C)CC[C@@H]1[C@]32OO4 (stereo partly drawn)
- Relative potency [1]: 205%
- Relative potency [2]: 105%
- logP [6]: 4.03
- Relative potency [3]: 281%
- Relative potency [4]: 147%
- Relative potency [5]: 105%

SMILES: C[C@@H]1CC[C@H]2CC(=O)N(C)C3O[C@@]4(C)CC[C@@H]1[C@]32OO4 (stereo partly drawn)
- Relative potency [1]: 213%
- logP [6]: 1.55
- Relative potency [5]: 500%

SMILES: CCCCCN1C(=O)C[C@@H]2CC[C@@H](C)[C@@H]3CC[C@@]4(C)OO[C@@]23C1O4 (stereo partly drawn)
- Relative potency [1]: 110%
- logP [6]: 3.67
- Relative potency [5]: 63%

SMILES: C[C@@H]1CC[C@H]2[C@@H](C)C(=O)O[C@@H]3O[C@@]4(C)CC[C@@H]1[C@]32OO4 [ARTEMISININ]
- Relative potency [1]: 100%
- Relative potency [5]: 100%
